Data on eleven molecules can be found in PMC8059355 (ACS infectious diseases, 2020).

Entries after “also recorded” stand apart in the source; their conditions may differ. Like-named read-outs stand apart in the source and are kept apart here.

In data set [1] the test system is L. amazonensis intracellular amastigotes. The data set is classed as cell-based, Leishmania amazonensis. Conditions: read-out: intracellular amastigotes, EC50 ± SE.
For data set [2], the system named is L. amazonensis axenic amastigotes. The data set is classed as cell-based, Leishmania amazonensis. Conditions: for EC50: Leishmania amazonensis, 72 h, read-out: EC50 ± SE.
Data set [3] deals with L. amazonensis promastigotes. Kind of data set: alamarBlue assay, L. amazonensis promastigotes. The format is cell-based, Leishmania amazonensis. Conditions: read-out: Promastigote EC50 ± SE, 72 h.
Data set [4] deals with RAW 264.7 cells.
The subject of data set [5] is L. amazonensis promastigotes and amastigotes. Description: microscopy of cell division in L. amazonensis promastigotes and amastigotes. The format is cell-based, Leishmania amazonensis. Conditions: 48 h at the EC50 72h concentration; for increase in parasites in mid-cell division, promastigotes: compared to DMSO control.
Data set [6] deals with L. amazonensis promastigotes. Description: microscopy of promastigote morphology. The data set is classed as cell-based, Leishmania amazonensis. Conditions: compared to DMSO control; for increase in pear-shaped promastigotes: 48 h at the EC50 72h; for increase in flagella length: promastigotes, 24 h at the EC50 72h.
Data set [7] concerns L. donovani axenic amastigotes. Kind of data set: alamarBlue assay, L. donovani axenic amastigotes. The format is cell-based, Leishmania donovani. Conditions: read-out: L. donovani axenic amastigotes, EC50 ± SE, 72 h. The gist of the method:
(§1)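 Axenic amastigotes were exposed to a compound dilution series and growth was measured with 10% alamarBlue, fluorescence at 530 nm excitation and 570 nm emission. Each plate held three technical replicates, with at least three biological repeats. Percent growth relative to untreated control was plotted against log10 concentration. EC50 per repeat was fitted by sigmoidal variable-slope nonlinear regression and reported as mean ± SE.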

Data set [8] deals with blood-stage P. falciparum. Description: Malaria SYBR green I fluorescence. The format is cell-based, Plasmodium falciparum. Conditions: read-out: P. falciparum EC50 ± SE, 3D7, MSF assay.
Data set [9] deals with L. tarentolae axenic amastigotes. Description: alamarBlue assay, L. tarentolae axenic amastigotes. The format is cell-based, Leishmania tarentolae. Conditions: read-out: L. tarentolae axenic amastigotes EC50 ± SE. The gist of the method: as §1
Data set [10] has as its system blood-stage Trypanosoma brucei. Kind of data set: CellTiter-Glo luminescent assay, T. brucei. The data set is classed as cell-based. Conditions: read-out: T. brucei EC50 ± SE.
In data set [11] the test system is purified L. tarentolae tubulin. Description: turbidity tubulin polymerization assay, purified L. tarentolae tubulin. The data set is classed as biochemical, Leishmania tarentolae. Conditions: read-out: L. tarentolae tubulin polymerization EC50 (estimated); 3 mg/mL tubulin, A340, 30 °C.
The subject of data set [12] is L. amazonensis axenic amastigotes. The format is cell-based, Leishmania amazonensis. Conditions: 24 h at the EC50 72h, densitometry of Western blots.
Data set [13] concerns purified L. tarentolae tubulin. Description: chemical cross-linking with SW22 probe and competition, fluorescent tubulin band. The data set is classed as binding, Leishmania tarentolae. Conditions: for competition with SW22 probe for tubulin, fluorescent band: fully purified tubulin, competitor at 100-fold excess.
The subject of data set [14] is Neospora caninum. Conditions: read-out: Neospora caninum EC50; cited from earlier work.
Data set [15] deals with Cryptosporidium parvum. Conditions: read-out: Cryptosporidium parvum EC50; cited from earlier work.
Data set [16] has as its system Entamoeba histolytica trophozoite. Conditions: cited from earlier work.
Data set [17] has as its system L. amazonensis. Kind of data set: paclitaxel EC50 72h for La. Conditions: Leishmania amazonensis, read-out: EC50 72h for La. The data set is classed as cell-based.
The mark [18] stands for this setting: L. amazonensis intracellular amastigotes in RAW 264.7 cells, 72 h, luciferase.

With `N#Cc1nc(-c2ccccc2)oc1S(=O)(=O)c1ccc(Cl)cc1` [MMV676412], the 50% effective concentration (EC50) in data set [1] (setting [18]) was above 2000 nM.

In the case of `C[C@]1(COc2ccc(N3CCC(Oc4ccc(OC(F)(F)F)cc4)CC3)cc2)Cn2cc([N+](=O)[O-])nc2O1` [delamanid], the EC50 in data set [2] turned out to be 31 ± 3.5 nM.

With `CC(=O)Oc1ccccc1C(=O)Nc1ncc([N+](=O)[O-])s1` [nitazoxanide], the EC50 in [2] turned out to be 590 ± 100 nM.

For `C#CCOc1ccc(C(=O)c2ccc(C(=O)Nc3cc(C)nn3-c3nc(C)c(CC)c(=O)[nH]3)cc2)cc1` [SW22, N-(1-(5-ethyl-4-methyl-6-oxo-1,6-dihydropyrimidin-2-yl)-3-methyl-1H-pyra-zol-5-yl)-4-(4-(prop-2-yn-1-yloxy)benzoyl) benzamide], the EC50 in [3] was determined as 6700 ± 53 nM. Also, half-maximal cytotoxicity in data set [4] (CC50) was put at 1300 ± 42 nM.

On to `CCCCCCCCCCCCCCCCOP(=O)([O-])OCC[N+](C)(C)C` [miltefosine], for which the concentration giving a half-maximal response (EC50) in data set [2] was found to be 1200 ± 280 nM. The “effect on L. amazonensis cell division” value in data set [5] was “did not affect L. amazonensis cell division”. Further, in [6], the “increase in pear-shaped promastigotes” value is reported as “did not affect” and the “increase in flagella length” value is listed as “did not affect”.

On to `CCc1c(C)nc(-n2nc(C)cc2NC(=O)c2ccc(F)c(Cl)c2)[nH]c1=O` [SW41], for which the results for the concentration for a half-maximal effect (EC50) in data set [1] (setting [18]), in data set [7] and in data set [3] were 220 ± 13 nM, 310 ± 38 nM and 780 ± 29 nM, respectively. Moreover, the midpoint of cytotoxicity in data set [4], the CC50, lay at 2400 ± 100 nM.

For `CCc1c(C)nc(-n2nc(C)cc2NC(=O)c2ccccc2SC)[nH]c1=O` [MMV676477], the EC50 amounted to 500 ± 20 nM in [1] (setting [18]); 1300 ± 210 nM in [7]; 420 ± 19 nM in [8]; 11 ± 1.3 nM in [9]; 190 ± 8.7 nM in [10]; 2400 ± 35 nM in data set [3]. Further, the EC50 in [11] was 500 ± 100 nM; in [14], 13 nM; in [15], 220 nM. In addition, the “increase in parasites in mid-cell division, promastigotes” value in [5] is given as ~ 2 fold. In addition, the “increase in pear-shaped promastigotes” value in data set [6] worked out at 2 fold. Besides, the “increase in flagella length” value in data set [6] is ~ 1.5 fold. The “proportion of cellular polymeric tubulin” value in data set [12] is “significantly increased”. In addition, the “competition with SW22 probe for tubulin, fluorescent band” value in data set [13] is given as “significantly dimmer”. This molecule showed a CC50 in data set [4] of 2200 ± 410 nM. The “Entamoeba histolytica trophozoite proliferation at 10 μM” value in data set [16] is given as 56%.

For `C[C@@H]1[C@H](O)[C@@H](C)/C=C/C=C/C=C/C=C/C=C/C=C/C=C/[C@H](O[C@@H]2O[C@H](C)[C@@H](O)[C@H](N)[C@@H]2O)C[C@@H]2O[C@](O)(C[C@@H](O)C[C@@H](O)[C@H](O)CC[C@@H](O)C[C@@H](O)CC(=O)O[C@H]1C)C[C@H](O)[C@H]2C(=O)O` [amphotericin B, reference compound], the half-maximal effective concentration (EC50) came to 53 ± 4.4 nM in data set [2] and 65 ± 26 nM in data set [1] (Leishmania amazonensis, RAW264.7, 72 h).

As to `CSc1ccccc1C(=O)Oc1cc(C)nc(-n2nc(C)cc2N)n1` [SW10], the “antileishmanial activity (in words)” value in [2] (L. amazonensis) is “essentially inactive; also recorded: nearly inactive”. The EC50 in data set [3] is above 50000 nM. The “dimming of the fluorescent tubulin band in presence of competitor” value in data set [13] (L. tarentolae tubulin still including some additional proteins, SW22 probe) is “No apparent dimming”. In addition, the “competition with SW22 probe for tubulin, fluorescent band” value in data set [13] was “no apparent competition”. Besides, the cytotoxic concentration (CC50) in data set [4] was above 10000 nM.

For `CC(C)(C)[C@H]1CC[C@H](CC2=C(O)C(=O)c3ccccc3C2=O)CC1` [buparvaquone], the EC50 in data set [2] came to 12 ± 1.1 nM.

In the case of `CC(=O)O[C@H]1C(=O)[C@@]2(C)[C@H]([C@H](OC(=O)c3ccccc3)[C@]3(O)C[C@H](OC(=O)[C@H](O)[C@@H](NC(=O)c4ccccc4)c4ccccc4)C(C)=C1C3(C)C)[C@]1(OC(C)=O)CO[C@@H]1C[C@@H]2O` [paclitaxel], in [11], the EC50 was 1300 ± 100 nM. The “increase in parasites in mid-cell division, promastigotes” value in data set [5] was ~ 2 fold. In data set [6], the “increase in pear-shaped promastigotes” value worked out at 2 fold and the “increase in flagella length” value is reported as ~ 1.5 fold. The “proportion of cellular polymeric tubulin” value in data set [12] is given as “significantly increased”. Also, in [17], the concentration for a half-maximal effect (EC50) worked out at 760 ± 8.3 nM.
